# Source: PubChem (several laboratories)
# bCat nuc transl = beta-catenin nuclear translocation modulation; AID 1665; nuclear translocation activity, % at 5 µM; hit rate 0.3% among 190,000; HeLa beta-catenin nuclear translocation, immunofluorescence imaging;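 active = nuclear translocation activity above 50% at 5 µM, with a well cell count of 50 or more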;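 note: per-cell ratio of nuclear to cytoplasmic median beta-catenin stain intensity; plate controls were DMSO negative control for no effect and GSK-3 inhibitor IX positive control for full effect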
#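 Test system: human HeLa cells, endogenous beta-catenin. Times: 24 h compound exposure, 37°C. Measured by: beta-catenin immunofluorescence imaging with DAPI.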
# MT stabilizer = microtubule stabilization, imaging screen; HeLa tubulin immunostaining HCS, 24 h; share of cells brighter than vehicle mean+2SD; AID 2205; hit rate 0.83% among 200,000; % tubulin-high responders, % at 10 µM;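 active = plate Z-score above 3 for both tubulin-high and condensed-nucleus cell shares, with cell loss under 80%, at 10 µM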;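 note: anti alpha tubulin signal scored within the nucleus-defined area of each cell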
# Lmaj promast = reduces viability of Leishmania major promastigotes; hit rate 9% among 200,000; resazurin fluorescence viability; inhibition, % at 10 µM; AID 1063; in the data active = inhibition above about 50%;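 note: promastigotes grown with compound for 44 hours at 28 °C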
# CHOP inhibitor = blocks CHOP induction under ER stress. CHO-K1 CHOP-promoter luciferase, tunicamycin-induced, 15-18 h. inhibition, % at 10 µM. hit rate 3.8% among 220,000;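 active = compounds that reduced the stress-induced luciferase reporter signal by more than about 70% of percent inhibition, limit read from the data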;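 note: 0% = tunicamycin plus vehicle and 100% = wells without tunicamycin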
# Dynein cargo inh = dynein cargo transport inhibition. 3617.4 mouse cells, GR-EGFP nuclear translocation imaging; test concentration mostly 20 µM; stimulated with dexamethasone, 1 µM; stronger effect = lower value. z-score, hits read low. hit rate 0.47% among 220,000;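 active = plate z-score of nuclear minus cytoplasmic receptor signal below a set negative limit, without overly bright fluorescence or cell loss, cut at about -3.5 in these data, passing the limit was not always enough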;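 note: z-score of nuclear minus cytoplasmic ring GR-EGFP intensity difference per well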
#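 Buffer or medium: tet-free medium with charcoal-stripped serum / Also added: dexamethasone agonist, 1.0 µM final, for 30 min / Timing: induction 48 h, compound 1 h, agonist 30 min / Measured by: high-content fluorescence imaging after fixation / Read-out: nuclear-to-cytoplasmic GR-EGFP distribution per well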
# Autophagy mod = alters autophagy in cells; MEF GFP-LC3 puncta imaging; test concentration mostly 10 µM; calls only at 10 µM (by protocol); hit rate 0.98% among 190,000; AID 463193;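 active = percentage of spot-positive cells more than 3 SD above its plate mean, without a fluorescence outlier flag or 80% toxicity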;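 note: spot-positive cell cutoff set from DMSO-treated cells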
# The depositor's hits bear a star; i = inactive; / = not tested or not shown; + = active, no number. In the library only some 12% were active in any assay of this set; here they are far more common.
SMILES,bCat nuc transl,MT stabilizer,Lmaj promast,CHOP inhibitor,Dynein cargo inh,Autophagy mod
CCCOc1ccc(Cl)cc1CNc1ccccc1,-1,4,2,-2,0.54,i
CCOc1ccc2c(c1)C(C)=CC(C)(C)N2C(=O)Nc1ccccc1F,-8,2,68*,19,0.47,i
OCCCCCN=c1cc(-c2ccccc2)oc2ccc(Cl)cc12,-2,5,95*,3,-1.3,i
COc1ccc(NS(=O)(=O)c2cc(NC(=O)CNC(=O)c3ccc(C)s3)ccc2Cl)cc1,/,2,84*,22,1.2,i
CC(=O)Nc1cccc(OCc2ccc(S(=O)(=O)Cc3ccccc3)cc2)c1,-3,2,0,7,0.14,i
CCOC(=O)c1sc2nc(CSc3ccccc3)nc(N3CCCN(C)CC3)c2c1C,3,3,100*,60,2.3,+
CCn1c(SCC(=O)NNC(=O)c2ccc(OC)cc2)nnc1-c1ccco1,-1,2,-4,-9,-0.0086,i
COc1ccccc1-n1cnnc1SCC(=O)NCC1CCCO1 (stereo unspecified),-1,2,0,-9,0.25,i
CCOc1cc(C(=O)OC(C)C(=O)Nc2ncc(Cl)cc2Cl)ccc1OCC(=O)N1CCOCC1 (stereo unspecified),/,3,73*,25,1.8,i
CCN(CC)S(=O)(=O)c1cccc(C(=O)Nc2nc3cc4c(cc3s2)OCCO4)c1,0,1,93*,/,0.046,i
N=c1n(CCN2CCCCC2)c2ccccc2n1CC(O)c1cccc(Br)c1 (stereo unspecified),-5,2,100*,15,-0.22,i
CCN(CC(O)Cn1c2ccccc2c2ccccc21)S(=O)(=O)c1ccc(F)cc1 (stereo unspecified),/,3,13,70*,0.62,i
S=C(NC1CCCCC1)N1CCn2cccc2C1c1ccncc1 (stereo unspecified),2,5,0,-16,0.71,i
Cc1ccc(C)c(OCC(=O)Nc2ccc3c(c2)OCO3)c1,0,4,82*,57,-0.37,i
COc1cc(OC)c(C2=NOC(C(=O)NCc3ccc4c(c3)OCO4)C2)cc1Cl (stereo unspecified),/,23*,-1,27,0.51,i
CCCCNC(=O)CC(C(=O)N1CCc2ccccc21)n1ccnc1 (stereo unspecified),/,2,88*,-2,0.029,i
CCCNCc1cc(OC)c(OCC(=O)Nc2ccccc2)cc1Br,-1,2,46,18,-0.73,i
O=C(COc1ccc(S(=O)(=O)NC2CCCCC2)cc1Cl)N1CCN(c2ccccc2)CC1,-9,1,98*,70,-0.93,i
CCCn1nc([N+](=O)[O-])c(C(C#N)c2nc3ccccc3o2)c(Cl)c1=O (stereo unspecified),1,4,-6,15,0.058,i
Cc1cc(N2C(=O)CC(N3CCN(C(c4ccccc4)c4ccccc4)CC3)C2=O)no1 (stereo unspecified),-2,4,-5,11,-0.34,i
O=C(CCc1nc(-c2cccs2)no1)NCc1ccc(F)cc1Cl,/,2,-8,52,-0.1,+
C=CCc1cc(Cl)ccc1OCCOCCNC(C)(C)C,1,3,99*,-2,-0.67,+
CCOC(=O)c1c(C)n(-c2ccc(OC)cc2)c2ccc(O)c(CN(C)C)c12,1,/,/,-9,1.1,/
CSc1ccc(CN2CCN(C(=O)c3ccncc3)CC2)cc1,1,2,74*,25,-0.48,i
CCc1cc2c(N3CCN(c4ccccc4)CC3)ncnc2s1,2,2,3,77*,-1.1,i
SMILES,bCat nuc transl,MT stabilizer,Lmaj promast,CHOP inhibitor,Dynein cargo inh,Autophagy mod
CN(C)c1ccc(/C=N/NC(=O)CN2CCN(c3ccc(F)cc3)CC2)cc1,0,3,-7,82*,-0.88,i
Cc1nc(SCC(C)C)[nH]c(=O)c1Cc1ccccc1,-3,2,0,83*,0.48,+
CC(=O)NC1(NC(C)=O)CCN(C)CC1,-1,3,-4,8,-0.51,i
CC(=O)NC1(C(F)(F)F)C(=O)Nc2c1c(=O)[nH]c(=O)n2CCc1ccccc1 (stereo unspecified),2,/,/,-2,0.64,/
CC(=O)c1sc(NC(=O)c2cc3c(C)nn(-c4ccccc4)c3s2)nc1C,0,2,-1,81*,-0.51,i
COc1cc(SC#N)ccc1N=Cc1c(C)[nH]n(-c2ccc(C)cc2C)c1=O,0,2,56*,67,-0.7,i
Oc1ccc(C(=S)N2CCN(c3cccc(Cl)c3)CC2)cc1,-1,7,5,33,0.63,i
Cc1c(NC(=O)COC(=O)C(c2ccc(Cl)cc2)C(C)C)c(=O)n(-c2ccccc2)n1C (stereo unspecified),/,1,2,4,0.34,i
CN1CCC(N(C)C(=O)CCc2nc3ccccc3c(=O)[nH]2)CC1,-2,3,-3,-15,0.54,i
CCC(C)n1c(SCC(=O)Nc2ccccc2C(F)(F)F)nc2ccsc2c1=O (stereo unspecified),1,4,96*,45,-0.18,i
Cn1c(CN2CCCC2)nc2cc(NS(=O)(=O)c3ccccc3)ccc21,0,2,3,16,-0.8,i
CN1CCN(C(=O)c2cnn3c(C(F)(F)F)cc(-c4cccs4)nc23)CC1,-2,3,1,-17,-0.63,i
CCc1nc(N=C(N)N)nc2ccccc12,0,3,8,37,-0.57,i
Cc1ccc(NC(=O)c2ccc(NCCc3ccccc3)c([N+](=O)[O-])c2)cc1F,-4,3,89*,-14,-0.036,+
CCCN1C2CCCC1CC(NC(=S)Nc1cccc(C)c1)C2 (stereo unspecified),-2,4,36,4,0.28,i
O=c1c2ccccc2nc2n1CCS2(=O)=O,2,/,/,84*,-1.9,/
CCOC(=O)c1ccc[n+](CC(=O)c2ccc(OC)cc2)c1,0,6,-6,27,0.21,i
CCOC(=O)c1sc2ncn(/N=C/c3cccnc3)c(=O)c2c1C,-14,2,2,17,-0.73,i
Cc1ccn2cc(CSc3ccccc3)nc2c1,0,1,71*,-16,0.96,i
Cc1cc(=O)oc2cc(OCC3CC(c4ccccc4)=NO3)ccc12 (stereo unspecified),-8,32,-1,0,-0.75,i
CCOC(=O)c1sc2ncn(/N=C/c3ccc(O)cc3)c(=O)c2c1C,-2,2,94*,60,-0.044,i
